The source made the active and inactive calls. The calls are words filed in the database; no cut-off is given here.
Columns and labels:
[1] = test system: Plasmodium yoelii nigeriensis; assay: Antimalarial activity against multi drug-resistant Plasmodium yoelii nigeriensis infected in Swiss mice (Mus musculus) assessed as suppression of parasitaemia level at 96 mg/kg, perorally daily for 4 days; assay type: functional; details: route oral
Summary of the method: (§1)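 Swiss mice (25 ± 1 g) infected day 0 with 1×10^6 parasitized RBC of multidrug-resistant P. yoelii nigeriensis. Groups of five dosed orally in groundnut oil (0.1 ml per dose), days 0–3, two divided doses daily. Parasitaemia read from thin blood smears on day 4 as % suppression. 100% means no parasites seen in 50 oil-immersion fields. β-Arteether was the positive control.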

[2] = test system: Plasmodium yoelii nigeriensis; assay: Antimalarial activity against multi drug-resistant Plasmodium yoelii nigeriensis infected in Swiss mice (Mus musculus) assessed as suppression of parasitaemia level at 48 mg/kg, perorally daily for 4 days; assay type: functional; details: route oral; summary of the method: as §1
[3] = test system: Plasmodium yoelii nigeriensis; assay: Antimalarial activity against multi drug-resistant Plasmodium yoelii nigeriensis infected in Swiss mice (Mus musculus) assessed as protection of patent infection at 96 mg/kg, perorally daily for 4 days measured after 28 days; assay type: functional, organism-based; set-up: dose 96 mg/kg
Summary of the method: (§2)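 Colony-bred Swiss mice (25 ± 1 g) inoculated day 0 with 1×10^6 parasitized RBC of P. yoelii nigeriensis (resistant to chloroquine, mefloquine, halofantrine). Five mice per dose. Oral dosing in groundnut oil, 0.1 ml per dose, days 0–3, given as two divided doses daily. Thin blood smears read through day 28. Mice without patent infection by day 28 scored cured, expressed as cured/treated.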

[4] = test system: Plasmodium yoelii nigeriensis; assay: Antimalarial activity against multi drug-resistant Plasmodium yoelii nigeriensis infected in Swiss mice (Mus musculus) assessed as protection of patent infection at 48 mg/kg, perorally daily for 4 days measured after 28 days; assay type: functional, organism-based; set-up: dose 48 mg/kg; summary of the method: as §2
[5] = test system: Plasmodium yoelii nigeriensis; assay: Antimalarial activity against multi drug-resistant Plasmodium yoelii nigeriensis infected in Swiss mice (Mus musculus) assessed as suppression of parasitaemia level at 24 mg/kg, perorally daily for 4 days; assay type: functional; details: route oral; summary of the method: as §1
[6] = test system: Plasmodium yoelii nigeriensis; assay: Antimalarial activity against multi drug-resistant Plasmodium yoelii nigeriensis infected in Swiss mice (Mus musculus) assessed as protection of patent infection at 24 mg/kg, perorally daily for 4 days measured after 28 days; assay type: functional, organism-based; set-up: dose 24 mg/kg; summary of the method: as §2

Compound | Activity [1] [%] | Activity [2] [%] | Activity [3] | Activity [4] | Activity [5] [%] | Activity [6]
C=C(c1ccc(Oc2ccc(-c3ccccc3)cc2)cc1)C1COC2(CCCC2)OO1 (stereo unspecified) | 100 | 100 | Active | inactive | – | –
C=C(c1ccc(Oc2ccc3ccccc3c2)cc1)C1COC2(CCCC2)OO1 (stereo unspecified) | 100 | 100 | Active | Active | 100 | inactive
C=C(c1ccc(Oc2ccccc2)cc1)C1COC2(OO1)C1CC3CC(C1)CC2C3 (stereo unspecified) | 100 | – | – | – | – | –
C=C(c1ccc(Oc2ccc3ccccc3c2)cc1)C1COC2(OO1)C1CC3CC(C1)CC2C3 (stereo unspecified) | 100 | – | – | – | – | –
CCO[C@H]1O[C@@H]2O[C@@]3(C)CC[C@H]4[C@H](C)CC[C@@H]([C@H]1C)[C@@]24OO3 [ARTEMOTIL] | – | 100 | – | Active | 100 | –
C=C(c1ccc(Oc2ccccc2)cc1)C1COC2(CCCCC2)OO1 (stereo unspecified) | 100 | – | – | – | – | –
C=C(c1ccc(Oc2cccc3ccccc23)cc1)C1COC2(CCCC2)OO1 (stereo unspecified) | 100 | 100 | Active | Active | 100 | inactive
C=C(c1ccc(Oc2ccc3ccccc3c2)cc1)C1COC2(CCCCC2)OO1 (stereo unspecified) | 100 | – | – | – | – | –
C=C(c1ccc(Oc2cccc3ccccc23)cc1)C1COC2(CCCCC2)OO1 (stereo unspecified) | 92.81 | – | inactive | – | – | –
C=C(c1ccc(Oc2ccccc2)cc1)C1COC2(CCCC2)OO1 (stereo unspecified) | 100 | – | – | – | – | –
C=C(c1ccc(Oc2cccc3ccccc23)cc1)C1COC2(OO1)C1CC3CC(C1)CC2C3 (stereo unspecified) | 93.15 | – | inactive | – | – | –
C=C(c1ccc(Oc2ccc(-c3ccccc3)cc2)cc1)C1COC2(OO1)C1CC3CC(C1)CC2C3 (stereo unspecified) | 100 | – | – | – | – | –
C=C(c1ccc(Oc2ccc(-c3ccccc3)cc2)cc1)C1COC2(CCCCC2)OO1 (stereo unspecified) | 84.39 | – | inactive | – | – | –

Reference: ChEMBL document CHEMBL1208735, “6-(4'-Aryloxy-phenyl)vinyl-1,2,4-trioxanes: a new series of orally active peroxides effective against multidrug-resistant Plasmodium yoelii in Swiss mice” (2010)
